Results taken from ChEMBL document CHEMBL4732021, “Repurposing the HCV NS3-4A protease drug boceprevir as COVID-19 therapeutics” (RSC Med Chem, 2021).
Active and inactive are the calls of the source. No cut-off for these calls is given here.

Assays:
Murine hepatitis virus [1] = assay: Antiviral activity against MHV-A59 infected in LR7 cells assessed as reduction in number of infected cells at 400 nM treated 2 hrs after post viral infection and measured after 6 hrs by DAPI staining based immunofluorescence analysis; format: functional, organism-based
How it was run: (§1)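 MHV A59 infection of LR7 cells on coverslips at MOI 1. Compound (4 nM–40 µM, tenfold dilutions) was added 2 h p.i. and cells were fixed at 8 h p.i. with 4% paraformaldehyde. Cells were permeabilized with 0.2% Triton X-100 and stained with anti-nsp2/nsp3 antiserum, an Alexa-488 secondary and DAPI. nsp2/nsp3-positive cells were counted by confocal microscopy relative to the DMSO control. ≥3 independent experiments.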

Murine hepatitis virus [2] = assay: Antiviral activity against MHV-A59 infected in LR7 cells assessed as reduction in N protein production at 400 nM treated 2 hrs after post viral infection and measured after 6 hrs by Western blot analysis; format: functional, organism-based
How it was run: (§2)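 LR7 cells (1×10^5/well) infected with MHV A59 at MOI 1 for 1 h, washed, then held in DMEM with 2% FBS. Compound (4 nM–40 µM, tenfold steps) was added at 2 h p.i. and cells were harvested at 8 h p.i. Western blot probed for MHV N protein, normalized to GAPDH and expressed relative to the 0.1% DMSO control. Mock and 400 nM bafilomycin A1 served as controls. ≥3 independent experiments.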

Murine hepatitis virus [3] = assay: Antiviral activity against MHV-A59 infected in LR7 cells assessed as reduction in number of infected cells at 40 uM treated 2 hrs after post viral infection and measured after 6 hrs by DAPI staining based immunofluorescence analysis relative to control; format: functional; parameters: scale not given: the % may be the effect or the level left; how it was run: as §1
Murine hepatitis virus [4] = assay: Antiviral activity against MHV-A59 infected in […] cells assessed as reduction in viral gene expression at 100 uM treated 2 hrs post viral infection and measured after 6 hrs by RT-PCR analysis; format: functional, organism-based
Murine hepatitis virus [5] = assay: Antiviral activity against MHV-A59 infected in LR7 cells assessed as reduction in number of infected cells at 40 nM treated 2 hrs post viral infection and measured after 6 hrs by immunofluorescence analysis; format: functional; parameters: scale not given: the % may be the effect or the level left; how it was run: as §1
Murine hepatitis virus [6] = assay: Antiviral activity against MHV-A59 infected in LR7 cells assessed as reduction in N protein production measured after 6 hrs by Western blot analysis relative to control; format: functional, organism-based; settings: dose 0.004-40 µM; how it was run: as §2
Murine hepatitis virus [7] = assay: Antiviral activity against MHV-A59 infected in LR7 cells assessed as reduction in N protein production at 40 uM treated 2 hrs after post viral infection and measured after 6 hrs by Western blot analysis relative to control; format: functional; parameters: scale not given: the % may be the effect or the level left; how it was run: as §2
[8] = Inhibition of SARS-CoV-2 3CL protease expressed in Escherichia coli BL21 DE3 using 2-aminobenzoyl-SVTLQSG-Tyr(NO2)-R as substrate preincubated with substrate for 15 mins followed by compound addition and measured after 1 hr by FRET assay; parameters: species or system Severe acute respiratory syndrome coronavirus 2
Murine hepatitis virus [9] = assay: Antiviral activity against MHV-A59 infected in LR7 cells assessed as reduction in N protein production at 4 nM treated 2 hrs post viral infection and measured after 6 hrs by Western blot analysis; format: functional; parameters: scale not given: the % may be the effect or the level left; how it was run: as §2
[10] = Cmax in human; format: ADME
[11] = Cytotoxicity against African green monkey Vero E6 cells assessed as maximum non-toxic concentration after 6 hrs by MTT assay; format: cell-based; settings: chlorocebus aethiops
How it was run: (§3)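 Vero E6 or LR7 cells seeded at 1×10^4/well were grown 24 h in DMEM with 10% FBS at 37 °C and 5% CO2. Serial drug dilutions (0–500 µM) were added for 6 h (legend) or 8 h (methods). Viability was normalized to the 0.1% DMSO control.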

Murine hepatitis virus [12] = assay: Antiviral activity against MHV-A59 infected in Vero E6 cells assessed as reduction in viral gene expression at 10 uM treated 2 hrs post viral infection and measured after 6 hrs by RT-PCR analysis; format: functional; parameters: scale not given: the % may be the effect or the level left
[13] = Cytotoxicity against mouse LR7 cells assessed as maximum non-toxic concentration after 6 hrs by MTT assay; format: cell-based; how it was run: as §3
[14] = test system: Severe acute respiratory syndrome coronavirus 2; assay: Inhibition of SARS-CoV-2 3CL protease expressed in Escherichia coli BL21 DE3 at 200 uM using 2-aminobenzoyl-SVTLQSG-Tyr(NO2)-R as substrate preincubated with substrate for 15 mins followed by compound addition and measured after 1 hr by FRET assay relative to control

| SMILES | Activity (Murine hepatitis virus [1]) | Activity (Murine hepatitis virus [2]) | Activity (Murine hepatitis virus [3]) | Activity (Murine hepatitis virus [4]) | Activity (Murine hepatitis virus [5]) [%] | Activity (Murine hepatitis virus [6]) | Activity (Murine hepatitis virus [7]) | IC50 [8] [µM] | Activity (Murine hepatitis virus [9]) [%] | Cmax [10] [ng/mL] | MNTC at 6 h [11] [µM] | Activity (Murine hepatitis virus [12]) [%] | MNTC at 6 h [13] [µM] | inhibition [14] [%] |
| --- | --- | --- | --- | --- | --- | --- | --- | --- | --- | --- | --- | --- | --- | --- |
| CO/C1=C\C(C)=C\[C@@H](C)[C@@H](O)[C@@H](C)C/C(C)=C/C=C/[C@H](OC)[C@@H]([C@@H](C)[C@@H](O)[C@H](C)[C@@]2(O)C[C@@H](O)[C@H](C)[C@@H](C(C)C)O2)OC1=O | Active | Active | – | – | – | – | – | – | – | – | – | – | – | – |
| CC(C)(C)NC(=O)N[C@H](C(=O)N1C[C@H]2[C@@H]([C@H]1C(=O)NC(CC1CCC1)C(=O)C(N)=O)C2(C)C)C(C)(C)C (some centres undefined) [BOCEPREVIR] | – | – | 75% | Active | 25 | Dose-dependent effect | 90% | 1.59 | 40 | 1720 | 72.5 | 50 | 72.5 | – |
| CCC[C@H](NC(=O)[C@@H]1[C@H]2CCC[C@H]2CN1C(=O)[C@@H](NC(=O)[C@@H](NC(=O)c1cnccn1)C1CCCCC1)C(C)(C)C)C(=O)C(=O)NC1CC1 [TELAPREVIR] | – | – | inactive | – | – | – | inactive | 55.7 | – | – | 72.5 | – | 72.5 | 100 |
